According to ChEMBL document CHEMBL1123566, “Synthesis and cardiac electrophysiological activity of 2- and 3-[(substituted phenyl)alkyl]quinuclidines. Structure-activity relationships” (1987):
“And” between values parts separate entries of the source, which are not always exact repeats. Equal entries are not always repeated.

Assays:
[1] = organism: Canis familiaris; test: (§1) In vitro electrophysiological evaluation in canine cardiac occurred is 100.; assay type: functional; details: Canis lupus familiaris; Heart
[2] = organism: Canis familiaris; test: In vitro electrophysiological evaluation in canine cardiac Purkinje fibres reported as percent change Vmax at 10 uM at concentration range of 5-100 uM; Minimal (<10% decrease or increase in Vmax).; assay type: functional; details: Canis lupus familiaris, Purkinje fiber
[3] = organism: Canis familiaris; test: In vitro electrophysiological evaluation in canine cardiac Purkinje fibres reported as % change for action potential duration at 10 uM at 1-30 uM concentration range; assay type: functional, Canis lupus familiaris, Purkinje fiber
Procedure, shortened: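 Canine cardiac Purkinje fibers, intracellular recording, paced at a basic cycle length of 1 s. APD95 and Vmax are recorded together across cumulative concentrations. Compound is a 10 mM aqueous stock diluted into Tyrode's solution. Each fiber is used once as its own control. Readouts are percent change from control at 10 μM, and the maximum change with the concentration where it occurred.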

[4] = organism: Canis familiaris; test: In vitro electrophysiological evaluation in canine cardiac Purkinje fibres reported as percent change Vmax at 10 uM at concentration range of 1-30 uM; Minimal (<10% decrease or increase in Vmax).; assay type: functional; details: Canis lupus familiaris, Purkinje fiber
[5] = organism: Canis familiaris; test: In vitro electrophysiological evaluation in canine cardiac Purkinje fibres reported as percent change Vmax at 10 uM at concentration range of 0.1-100 uM; Minimal (<10% decrease or increase in Vmax).; assay type: functional, organism-based; details: Canis lupus familiaris, Purkinje fiber
Procedure, shortened: (§2)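 Canine cardiac Purkinje fibres, intracellular microelectrode recording, paced at a basic cycle length of 1 s. APD95 and Vmax read simultaneously. Compound: 10 mM stock in deionized water, diluted into Tyrode's solution, tested over the stated concentration range. Each fibre used once as its own control. Result is % change from control, given at 10 µM or as the maximum with its concentration. M = <10% decrease or an increase in Vmax.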

[6] = organism: Canis familiaris; test: In vitro electrophysiological evaluation in canine cardiac ventricular muscle reported as maximum % change for functional refractory period (FRP) at 0.1-100 uM concentration range; concentration at which it occurred is 100.; design: species or system Canis lupus familiaris, Muscle tissue
[7] = organism: Canis familiaris; test: (§3) In vitro electrophysiological activity in canine cardiac occurred is 100.; assay type: functional, Canis lupus familiaris, Heart
[8] = system: Canis familiaris; test: Effective dose administered intravenously to elicit Antiarrhythmic efficacy in anesthetized dogs was reported; Number of animals effective at that dose is 1.; assay type: functional, Canis lupus familiaris, Heart
Procedure, shortened: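 Dogs are anesthetized and the chest reopened. Stimulating and recording electrodes go on the myocardium. Reproducible PES-induced sustained VT or VF is confirmed first; SVT is ended by burst pacing and VF by DC countershock. Compound is given iv in 0.9% saline and inducibility retested. A dose counts as effective when SVT/VF cannot be reinduced in two of three animals.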

[9] = organism: Canis familiaris; test: In vitro electrophysiological evaluation in canine cardiac Purkinje fibres reported as % change for action potential duration at a concentration of 10 uM; assay type: functional, Canis lupus familiaris, Purkinje fiber; procedure, shortened: as §2
[10] = organism: Canis familiaris; test: In vitro electrophysiological evaluation in canine cardiac ventricular muscle reported as % change for the functional refractory period (FRP) at 10 uM at concentration range of 0.1-100 uM; design: species or system Canis lupus familiaris, Muscle tissue
Procedure, shortened: (§4)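 Canine right ventricle and papillary muscle strips in oxygenated Tyrode's solution, fitted with stimulating and recording electrodes. The extra-stimulus conduction-interval method was adapted for in vitro use. FRP and CT were read from a conduction-interval curve before and after various compound concentrations, and expressed as percent change from control. Compounds were taken from 10 mM deionized-water stock into Tyrode's. Each strip was used once as its own control.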

[11] = organism: Canis familiaris; test: as §3; assay type: functional, Canis lupus familiaris, Heart; remark: listed apart in the source
[12] = organism: Canis familiaris; test: as §1; assay type: functional; details: Canis lupus familiaris; Heart; remark: listed apart in the source
[13] = organism: Canis familiaris; test: In vitro electrophysiological evaluation in canine cardiac Purkinje fibres reported as maximum percent change Vmax concentration range of 0.1-100 uM; Minimal (<10% decrease or increase in Vmax).; assay type: functional; details: Canis lupus familiaris; Purkinje fiber; procedure, shortened: as §2
[14] = organism: Canis familiaris; test: In vitro electrophysiological evaluation in canine cardiac ventricular muscle reported as maximum % change for conduction time(CT) at 0.1-100 uM concentration range; Minimal (<10% decrease or increase in […]).; assay type: functional, Canis lupus familiaris, Muscle tissue
Procedure, shortened: (§5)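 Canine right ventricular/papillary muscle strips in oxygenated Tyrode's, extracellular extra-stimulus conduction-interval method. FRP and CT are read from conduction-interval curves before and during rising concentrations. Compound is a 10 mM aqueous stock diluted into Tyrode's. Each strip is used once as its own control. Readouts are percent change from control at 10 μM, plus the maximum change with its concentration.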

[15] = organism: Canis familiaris; test: In vitro electrophysiological evaluation in canine cardiac ventricular muscle reported as % change for conduction time(CT) at 10 uM at 0.1-100 uM concentration range; Minimal (<10% decrease or increase in […]).; assay type: functional, Canis lupus familiaris, Muscle tissue; procedure, shortened: as §5
[16] = organism: Canis familiaris; test: as §3; assay type: functional, Canis lupus familiaris, Heart; remark: listed apart in the source
[17] = organism: Canis familiaris; test: as §1; assay type: functional; details: Canis lupus familiaris; Heart; remark: listed apart in the source
[18] = organism: Canis familiaris; test: as §3; assay type: functional, Canis lupus familiaris, Heart; remark: listed apart in the source
[19] = organism: Canis familiaris; test: In vitro electrophysiological evaluation in canine cardiac ventricular muscle reported as % change for conduction time(CT) at 0.1-100 uM concentration range; Minimal (<IO%increase or a decrease in CT); assay type: functional, Canis lupus familiaris, Muscle tissue
[20] = organism: Canis familiaris; test: (§6) In vitro electrophysiological evaluation in canine cardiac Purkinje fibres reported as % change for action potential duration at 0.1-100 uM concentration range; assay type: functional, Canis lupus familiaris, Purkinje fiber; procedure, shortened: as §2
[21] = organism: Canis familiaris; test: In vitro electrophysiological evaluation in canine cardiac Purkinje fibres reported as maximum percent change Vmax concentration range of 1-100 uM; M = Minimal(<IO%increase or a decrease in CT); assay type: functional; details: Canis lupus familiaris; Purkinje fiber; procedure, shortened: as §2
[22] = organism: Canis familiaris; test: In vitro electrophysiological evaluation in canine cardiac ventricular muscle reported as maximum % change for conduction time(CT) at 0.1-100 uM concentration range; Minimal (<IO%increase or a decrease in CT); assay type: functional, Canis lupus familiaris, Muscle tissue; procedure, shortened: as §4
[23] = organism: Canis familiaris; test: In vitro electrophysiological activity in canine cardiac Purkinje fibres given as maximum % change for action potential duration at 95% repolarization at 1 uM concentration; assay type: functional, Canis lupus familiaris, Purkinje fiber
Procedure, shortened: (§7)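 Canine cardiac Purkinje fibres, intracellular recording at 1 s basic cycle length, over cumulative concentration ranges. Compound 10 mM stock in deionized water diluted into Tyrode's. Each fibre used once as its own control. Value is the maximum % change from control in APD at 95% repolarization, with the concentration where it occurred; both values given if a biphasic response (>20% reversal) occurred.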

[24] = organism: Canis familiaris; test: In vitro electrophysiological evaluation in canine cardiac Purkinje fibres reported as maximum percent change Vmax concentration range of 0.1-30 uM; assay type: functional; details: Canis lupus familiaris; Purkinje fiber; procedure, shortened: as §2
[25] = organism: Canis familiaris; test: In vitro electrophysiological evaluation in canine cardiac ventricular muscle reported as maximum % change for functional refractory period (FRP) at 0.1-100 uM concentration range; design: species or system Canis lupus familiaris, Muscle tissue
[26] = organism: Canis familiaris; test: In vitro electrophysiological activity in canine cardiac Purkinje fibres given as maximum % change for action potential duration at 100 uM concentration; assay type: functional, Canis lupus familiaris, Purkinje fiber; procedure, shortened: as §7
[27] = organism: Canis familiaris; test: In vitro electrophysiological activity in canine cardiac Purkinje fibres given as maximum % change for action potential duration at 10 uM concentration; assay type: functional, Canis lupus familiaris, Purkinje fiber; procedure, shortened: as §7
[28] = organism: Canis familiaris; test: In vitro electrophysiological evaluation in canine cardiac Purkinje fibres reported as % change for action potential duration at 1-100 uM concentration range; assay type: functional, Canis lupus familiaris, Purkinje fiber; procedure, shortened: as §2
[29] = organism: Canis familiaris; test: In vitro electrophysiological activity in canine cardiac Purkinje fibres given as maximum % change for action potential duration t 100 uM concentration; assay type: functional, Canis lupus familiaris, Purkinje fiber; procedure, shortened: as §7
[30] = organism: Canis familiaris; test: In vitro electrophysiological activity in canine cardiac Purkinje fibres given as maximum % change for action potential duration at 0.1-100 uM concentration; assay type: functional, Canis lupus familiaris, Purkinje fiber; procedure, shortened: as §7
[31] = organism: Canis familiaris; test: as §6; assay type: functional, Canis lupus familiaris, Purkinje fiber; procedure, shortened: as §2; remark: listed apart in the source
[32] = organism: Canis familiaris; test: In vitro electrophysiological evaluation in canine cardiac Purkinje fibres reported as percent change Vmax concentration range of 0.1-100 uM; assay type: functional; details: Canis lupus familiaris; Purkinje fiber; procedure, shortened: as §2
[33] = organism: Canis familiaris; test: In vitro electrophysiological evaluation in canine cardiac Purkinje fibres reported as percent change Vmax concentration range of 0.1-30 uM; assay type: functional; details: Canis lupus familiaris; Purkinje fiber; procedure, shortened: as §2
[34] = organism: Canis familiaris; test: In vitro electrophysiological evaluation in canine cardiac ventricular muscle reported as % change for the functional refractory period (FRP) concentration range of 0.1-100 uM; design: species or system Canis lupus familiaris, Muscle tissue; procedure, shortened: as §4
[35] = organism: Canis familiaris; test: In vitro electrophysiological evaluation in canine cardiac Purkinje fibres reported as percent change Vmax concentration range of 1-100 uM; Minimal (<IO%increase or a decrease in CT; Minimal (<IO%increase or a decrease in CT); assay type: functional; details: Canis lupus familiaris; Purkinje fiber; procedure, shortened: as §2
[36] = organism: Canis familiaris; test: In vitro electrophysiological evaluation in canine cardiac Purkinje fibres reported as % change for action potential duration at 0.1-30 uM concentration range; assay type: functional, Canis lupus familiaris, Purkinje fiber; procedure, shortened: as §2
[37] = organism: Canis familiaris; test: In vitro electrophysiological evaluation in canine cardiac Purkinje fibres reported as percent change Vmax concentration range of 0.1-100 uM; Minimal (<IO%increase or a decrease in CT); assay type: functional; details: Canis lupus familiaris; Purkinje fiber; procedure, shortened: as §2

SMILES: CCN(CC)CC(=O)Nc1c(C)cccc1C [LIDOCAINE]
- Vmax [1]: -11%
- Vmax [2]: < 10%
- APD95 [3]: -30%
- Vmax [4]: < 10%
- Vmax [5]: < 10%
- FRP [6]: 23% and 8% and 18%
- APD95 [7]: -48%
- Effective dose [8]: 3 mg/kg
- APD95 [9]: -23%
- FRP [10]: 6% and 4% and 2%
- APD95 [11]: -43%
- Vmax [12]: -42%
- Vmax [13]: < 10%
- CT [14]: <10%
- CT [15]: <10%
- APD95 [16]: -33%
- Vmax [17]: -10%
- APD95 [18]: -43%

SMILES: Cl.Clc1ccc(CCCC2CC3CCN2CC3)cc1 (configuration not stated)
- CT [19]: <10%
- APD95 [20]: 21% and 12%
- Vmax [21]: < 10%
- CT [22]: <10%
- APD95 [23]: 40%
- Vmax [24]: < 10%
- FRP [25]: 25%
- APD95 [26]: 21%
- APD95 [27]: 30% and 12%
- APD95 [28]: -20%
- APD95 [29]: -20%
- APD95 [30]: 13%
- APD95 [31]: 2%
- Vmax [32]: -10%
- Vmax [33]: -23%
- FRP [34]: 25%
- Vmax [35]: < 10%
- APD95 [36]: 30%
- Vmax [37]: -13% and < 10%
